Hits are enriched below; roughly 3.3% of the tested compounds scored in any of these assays.
Hep lipid drop = inhibitors of hepatocyte lipid droplet formation, primary screen, imaging, high-throughput imaging, BODIPY stain; AML12 mouse hepatocytes, oleate lipid droplets; inhibition, % at 6.5 µM; 240,000 tested, 0.4% active;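 active = lipid droplet intensity inhibited by at least 50%, with more than 500 cells counted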
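Material – AML12 mouse liver cells · Also added – oleate loading, 100 µM · Compound dosing – 6.5 µM single-point dosing · Times – overnight treatment with compound plus oleate · Measured by – fluorescence imaging, 20x objective, two fields per well · Read-out – percent inhibition of filter-corrected integrated lipid droplet intensity per well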
PfM18AAP inh = PfM18AAP inhibitors, malaria aminopeptidase, primary screen, biochemical, QFRET, recombinant enzyme | M18 aspartyl aminopeptidase (Plasmodium falciparum 3D7) | H-Glu-NHMec fluorogenic cleavage | inhibition, % at 7.35 µM | 290,000 tested, 1.2% active;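 active = inhibition above the campaign mean inhibition over all tested compounds plus 3 SD, cut at about 28% in these data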
HTR2A ag = mouse Htr2a agonists via beta-arrestin recruitment, primary screen, cell-based, luminescence; 5-hydroxytryptamine receptor 2A (Mus musculus), P35363; CHO-K1 mHTR2A beta-arrestin complementation; percent of 30 µM serotonin response; activation, % at 7.6 µM; 360,000 tested, 0.66% active; AID 624169, 2012;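 active = activation above a run cutoff, the mean activation of all tested compounds plus 3 SD, cut at about 14% in these data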
Target sequence (P35363 whole entry, looked up): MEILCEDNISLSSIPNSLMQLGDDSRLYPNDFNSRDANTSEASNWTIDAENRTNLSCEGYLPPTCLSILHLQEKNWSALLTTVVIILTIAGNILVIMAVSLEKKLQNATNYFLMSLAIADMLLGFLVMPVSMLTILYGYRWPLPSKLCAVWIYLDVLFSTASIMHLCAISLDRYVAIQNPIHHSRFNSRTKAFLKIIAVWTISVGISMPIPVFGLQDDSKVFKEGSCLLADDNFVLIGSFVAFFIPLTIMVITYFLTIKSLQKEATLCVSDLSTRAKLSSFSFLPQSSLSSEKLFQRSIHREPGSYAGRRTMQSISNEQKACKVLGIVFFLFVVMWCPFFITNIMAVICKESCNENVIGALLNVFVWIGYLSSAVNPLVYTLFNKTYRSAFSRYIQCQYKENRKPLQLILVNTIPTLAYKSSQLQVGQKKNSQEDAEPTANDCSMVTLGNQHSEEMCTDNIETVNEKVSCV
NRP1-CendR mod = modulators of CendR peptide binding to NRP-1, primary screen, biochemical, fluorescence polarization, uHTS; Neuropilin-1 (Homo sapiens), O14786; FAM-RPARPAR peptide binding to NRP-1; inhibition, % at 25 µM; 360,000 tested, 0.85% active;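 active = inhibition or corrected inhibition above about 18%, plus a signal ratio from 0.5 to 1.5, limit read from the data, passing the limit was not always enough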
sPLA2-III inh = human group III sPLA2 inhibitors, primary screen, biochemical, QFRET, BODIPY PC-A2 liposome substrate; Group 3 secretory phospholipase A2 (Homo sapiens), Q9NZ20; QFRET BODIPY PC-A2 liposome hydrolysis, fluorescence; inhibition, % at 12.2 µM; 370,000 tested, 0.56% active; AID 743126, 2013;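 active = inhibition above mean plus 3 SD of compounds lying within the high and low control bounds, cut at about 19% in these data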
Arrestin-AP2 inh = inhibitors of beta-arrestin/AP2 binding, primary screen, biochemical, GPCR trafficking, flow cytometry | FITC-arrestin peptide / GST-AP2 beads; AP2 beta2 appendage carries R879A mutation | inhibition, % at 10 µM | 340,000 tested, 0.31% active;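 active = inhibition above a set limit, near 3 SD of compounds lacking own fluorescence, cut at about 54% in these data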
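Test system: GST-tagged AP2 beta2-adaptin appendage (R879A) on 4 µm glutathione beads; also added: fluorescein-tagged arrestin peptide at 50 nM final; timing: 12 min plus 1 h, RT; signal: flow cytometry, FL1 (488/535 nm); read-out: percent drop in bead-associated FITC signal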
OPRM1 ag = OPRM1 agonists via beta-arrestin recruitment, confirmation, counter-screen for mouse HTR2A agonist project, cell-based, luminescence, single concentration; shares compounds with HTR2A ag; U2OS OPRM1 beta-arrestin PathHunter; DMSO 0%, DAMGO 9.3 µM 100%; activation, % at 9.3 µM; 2,300 tested, 5.3% active; AID 624380, 2012;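 active = mean activation above the mean of DMSO-only wells plus 3 SD, cut at about 0.5% in these data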
m5-HT2A ag conf = mouse HTR2A agonists, beta-arrestin recruitment, confirmation, cell-based, luminescence, CHO-K1 PathHunter, triplicate. 2,300 tested, 19% active. shares compounds with HTR2A ag. DMSO 0%, 30 µM serotonin 100%. activation, % at 7.6 µM;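 active = mean activation across triplicates above the hit threshold derived in the original primary screen, cut at about 15% in these data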
Each line names hits and unclear results; the compound was inactive in the other large screens (follow-up assays come after a bar, where shown).

CCN1C(=O)C2C(c3ccccc3F)NC(Cc3ccc(O)cc3)(C(=O)OC)C2C1=O (configuration not stated)	none (no result: Hep lipid drop)
O=C(COc1cccc2ccccc12)NNC(=O)Nc1ccccc1	none (no result: Hep lipid drop)
CC(C(=O)NCc1ccc(F)cc1)n1ccc2cc(S(=O)(=O)N3CCCC3)ccc21 (configuration not stated)	HTR2A ag 15.2 | OPRM1 ag inactive | m5-HT2A ag conf inactive
Cc1cnc(=O)[nH]c1SCC(=O)Nc1nccs1	HTR2A ag 14.9 (no result: Hep lipid drop, PfM18AAP inh) | OPRM1 ag inactive | m5-HT2A ag conf inactive
C[C@H](CO)N1C[C@H](C)[C@H](CN(C)Cc2cccc(O)c2)OCc2ccccc2-c2c(n(C)c3ccccc23)C1=O	HTR2A ag 23.2 (no result: Hep lipid drop, PfM18AAP inh, Arrestin-AP2 inh) | OPRM1 ag inactive | m5-HT2A ag conf 32.3
Cc1ccc(S(=O)(=O)CC(=O)Nc2nc(C(C)(C)C)cs2)cc1	HTR2A ag 19 | OPRM1 ag inactive | m5-HT2A ag conf inactive
COc1cccc(Nc2ncccc2C(=O)NCc2ccccc2)c1	none
CC(=O)c1ccc(OCC(O)CN2CCN(CCO)CC2)cc1 (configuration not stated)	HTR2A ag 17.0 | OPRM1 ag inactive | m5-HT2A ag conf inactive
CCOC(=O)C1(C)CCCCN1C(=O)c1cccs1 (configuration not stated)	none (no result: Hep lipid drop, PfM18AAP inh, Arrestin-AP2 inh)
C[C@@H]1CN([C@H](C)CO)C(=O)c2cc(NS(=O)(=O)c3ccc(F)cc3)ccc2O[C@@H]1CN(C)Cc1ccc(Cl)c(Cl)c1	HTR2A ag 21 (no result: Hep lipid drop, PfM18AAP inh) | OPRM1 ag inactive | m5-HT2A ag conf inactive
O=C(CCC(=O)c1ccccc1)NCCc1c[nH]c2ccccc12	HTR2A ag 21.4 (no result: Hep lipid drop) | OPRM1 ag inactive | m5-HT2A ag conf inactive
COc1ccc(OC)c(NC(=O)Cc2coc3ccc(C)cc23)c1	none
Cc1cccc(NC2=NCC(=O)N2Cc2ccccc2)c1	none
Nc1nc2c(s1)CCCCCCCCCC2	none
O=C(c1[nH]c(C(F)(F)F)nc1-c1ccccc1)N1CCN(c2cccc(C(F)(F)F)n2)CC1	HTR2A ag 14 (no result: Hep lipid drop, PfM18AAP inh, Arrestin-AP2 inh) | OPRM1 ag inactive | m5-HT2A ag conf inactive
C=CCN=C1NC(c2ccccc2C(F)(F)F)C(C(=O)OC)=C(C)N1Cc1cccc(C(F)(F)F)c1 (configuration not stated)	none (no result: Hep lipid drop, PfM18AAP inh, HTR2A ag, NRP1-CendR mod, Arrestin-AP2 inh)
O=C(COC(=O)C1CCC1)Nc1ccc(OC(F)F)cc1	none
O=C(CCc1ccccc1)NNC(=S)NCc1ccc(Cl)cc1	none
Cc1ccc(C(=O)N2CCN(Cc3ccc4c(c3)OCO4)CC2)o1	HTR2A ag 20 (no result: Hep lipid drop) | OPRM1 ag inactive | m5-HT2A ag conf inactive
CN1C(C(=O)NCc2cccc(C(F)(F)F)c2)CC2Cn3c(nc4cc(Cl)c(Cl)cc43)C21 (configuration not stated)	HTR2A ag 20.4 (no result: PfM18AAP inh) | OPRM1 ag inactive | m5-HT2A ag conf inactive
CCCCc1c(-c2ccccc2OC)ncn1Cc1ccc(OC)cc1	none (no result: Hep lipid drop, PfM18AAP inh, HTR2A ag, NRP1-CendR mod, Arrestin-AP2 inh)
CC(Cc1c[nH]c2ccccc12)NC(=O)OCCCl (configuration not stated)	HTR2A ag 19.6 | OPRM1 ag inactive | m5-HT2A ag conf inactive
O=C(Nc1ccc2c(c1)OCCO2)C(CCc1ccccc1)N(Cc1ccccc1)Cc1ccccc1 (configuration not stated)	HTR2A ag 18 (no result: Hep lipid drop, PfM18AAP inh, Arrestin-AP2 inh) | OPRM1 ag inactive | m5-HT2A ag conf inactive
O=C(O)C1C2C=CC(C2)C1C(=O)NCCc1cccc(Cl)c1 (configuration not stated)	HTR2A ag 31.6 | OPRM1 ag inactive | m5-HT2A ag conf inactive
COC(=O)C(Cc1ccc(O)cc1)NC(=O)Cn1cc(C)c(=O)[nH]c1=O (configuration not stated)	none (no result: Hep lipid drop, PfM18AAP inh)
CCOC(=O)N1CCN(Cc2ccc3c(c2)OCO3)CC1	HTR2A ag 37 | OPRM1 ag inactive | m5-HT2A ag conf 107
O=C(O)C1C2C=CC(C2)C1C(=O)NCc1cccc(Cl)c1 (configuration not stated)	none
CC(C)c1nc(SCC(=O)NCC2CCCO2)c2c(=O)n(C)c(=O)n(C)c2n1 (configuration not stated)	HTR2A ag 28.2 | OPRM1 ag inactive | m5-HT2A ag conf inactive
CN(C)CC#Cc1cccc(-c2nc(C(=O)O)cc3c2[C@@H](CCO)N(S(=O)C(C)(C)C)C3)c1 (some centres not stated)	none (no result: Hep lipid drop, PfM18AAP inh, Arrestin-AP2 inh)
Cc1cc(C)c2c(ccc3ccccc32)n1	none (no result: Hep lipid drop, PfM18AAP inh)
CCOP(=O)(OCC)c1ccc2c(c1)C(=O)c1ccccc1-2	none (no result: Hep lipid drop, PfM18AAP inh, HTR2A ag, NRP1-CendR mod, Arrestin-AP2 inh)
Cc1ccccc1NCC(=O)N/N=C/c1c(C)c(C(=O)c2ccc(Cl)cc2)n2ccccc12	HTR2A ag 15 | OPRM1 ag inactive | m5-HT2A ag conf 24
CN(C)CCc1cc2c(c3c1ccc1ccccc13)OCO2	none
CC(=O)N1CCc2cc(S(=O)(=O)NC3CCN(C(=O)C(C)(C)C)CC3)ccc21	none (no result: Hep lipid drop, PfM18AAP inh, HTR2A ag, NRP1-CendR mod, Arrestin-AP2 inh)
Cc1cc(C(C)(C)C)cc(C)c1CC1=NCCN1	HTR2A ag 24.4 | OPRM1 ag inactive | m5-HT2A ag conf 24.3

Screening data deposited in PubChem by several laboratories.
